Experimental data from ChEMBL document CHEMBL5661979, “Pharmacological inhibition of BMK1 suppresses tumor growth through promyelocytic leukemia protein” (Cancer Cell, 2010).
Calls of active or inactive are those of the source. No cut-off for these calls is given here.

What was measured:
[1] = biological target: Mitogen-activated protein kinase 7 (Mus musculus) (UniProt Q9WVS8); assay: Inhibition of BMK1 in mouse MEF cells assessed as increase in p21 protein expression at 5 uM incubated for 16 hrs by Western blot analysis; assay type: cell-based
Chain of Mitogen-activated protein kinase 7 (Mus musculus) (Q9WVS8 whole entry): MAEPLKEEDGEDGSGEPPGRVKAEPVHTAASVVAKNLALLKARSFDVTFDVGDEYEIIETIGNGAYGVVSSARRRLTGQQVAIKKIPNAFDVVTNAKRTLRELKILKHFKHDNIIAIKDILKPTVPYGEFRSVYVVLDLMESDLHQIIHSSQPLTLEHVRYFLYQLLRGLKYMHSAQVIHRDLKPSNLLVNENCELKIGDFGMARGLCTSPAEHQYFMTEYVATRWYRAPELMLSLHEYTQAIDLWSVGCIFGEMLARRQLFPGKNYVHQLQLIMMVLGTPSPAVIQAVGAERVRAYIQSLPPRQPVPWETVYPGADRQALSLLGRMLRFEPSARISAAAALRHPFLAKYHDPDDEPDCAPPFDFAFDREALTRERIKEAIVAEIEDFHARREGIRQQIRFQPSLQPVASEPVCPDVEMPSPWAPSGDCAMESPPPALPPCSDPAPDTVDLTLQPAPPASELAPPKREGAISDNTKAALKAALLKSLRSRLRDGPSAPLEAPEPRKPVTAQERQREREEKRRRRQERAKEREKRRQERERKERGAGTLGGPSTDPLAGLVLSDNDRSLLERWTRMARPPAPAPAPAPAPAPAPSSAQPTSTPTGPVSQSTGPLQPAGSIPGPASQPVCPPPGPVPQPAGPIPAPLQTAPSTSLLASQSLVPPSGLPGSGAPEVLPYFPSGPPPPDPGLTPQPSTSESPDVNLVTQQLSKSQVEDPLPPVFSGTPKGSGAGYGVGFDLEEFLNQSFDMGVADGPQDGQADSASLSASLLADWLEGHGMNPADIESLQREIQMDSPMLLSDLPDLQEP
In short: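 Pml+/+ or Pml−/− MEFs treated ±5 μM inhibitor for 16 h. Lysates western blotted for p21, quantified by densitometry and normalized to GAPDH, relative to untreated Pml+/+ MEF set as 1. n = 3, ±SEM.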

[2] = biological target: c-Jun N-terminal kinase, JNK (Homo sapiens, UniProt P45983+P53779+P45984); assay: Inhibition of JNK1/JNK2/JNK3 in human HeLa cells lysate pre incubated for 15 mins followed by ATP acyl phosphate probe addition and measured after 10 mins by LC-MS/MS analysis; assay type: subcellular
[3] = biological target: T1, Serine/threonine-protein kinase Chk1 (Homo sapiens) (UniProt O14757); assay: Inhibition of CHK1 K2 site in human HeLa cells lysate at 2 uM pre incubated for 15 mins followed by ATP acyl phosphate probe addition and measured after 10 mins by LC-MS/MS analysis relative to control; assay type: subcellular; settings: time 25.0 min
T1 sequence (whole entry): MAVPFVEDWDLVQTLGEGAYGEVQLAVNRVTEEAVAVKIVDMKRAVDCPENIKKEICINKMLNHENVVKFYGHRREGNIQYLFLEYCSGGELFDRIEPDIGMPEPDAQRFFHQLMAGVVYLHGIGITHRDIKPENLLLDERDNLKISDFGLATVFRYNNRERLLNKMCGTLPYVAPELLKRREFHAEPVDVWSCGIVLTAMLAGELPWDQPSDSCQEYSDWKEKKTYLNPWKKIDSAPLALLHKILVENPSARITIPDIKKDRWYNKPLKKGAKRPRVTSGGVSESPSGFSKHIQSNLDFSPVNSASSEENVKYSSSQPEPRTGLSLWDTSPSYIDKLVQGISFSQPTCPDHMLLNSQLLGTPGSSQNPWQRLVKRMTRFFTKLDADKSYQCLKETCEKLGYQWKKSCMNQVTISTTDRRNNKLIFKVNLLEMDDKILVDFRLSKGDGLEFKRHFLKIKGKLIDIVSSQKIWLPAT
In short: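 KiNativ profiling in HeLa lysate (5 mg/mL total protein). Lysate incubated 15 min with inhibitor at 50, 10, 2, 0.8 or 0 μM. ATP or ADP acylphosphate probe then added (5 μM final) and reacted 10 min. Reaction stopped with urea and analysed by targeted MS, using up to four fragment ions per kinase peptide-probe conjugate. % inhibition taken against untreated lysate. Run in duplicate.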

[4] = biological target: Serine/threonine-protein kinase Nek7 (Homo sapiens, UniProt Q8TDX7); assay: Inhibition of NEK7 in human HeLa cells lysate at 10 uM pre incubated for 15 mins followed by ADP acyl phosphate probe addition and measured after 10 mins by LC-MS/MS analysis relative to control; assay type: subcellular; settings: time 25.0 min
Chain of Serine/threonine-protein kinase Nek7 (Q8TDX7 whole entry, looked up, canonical isoform): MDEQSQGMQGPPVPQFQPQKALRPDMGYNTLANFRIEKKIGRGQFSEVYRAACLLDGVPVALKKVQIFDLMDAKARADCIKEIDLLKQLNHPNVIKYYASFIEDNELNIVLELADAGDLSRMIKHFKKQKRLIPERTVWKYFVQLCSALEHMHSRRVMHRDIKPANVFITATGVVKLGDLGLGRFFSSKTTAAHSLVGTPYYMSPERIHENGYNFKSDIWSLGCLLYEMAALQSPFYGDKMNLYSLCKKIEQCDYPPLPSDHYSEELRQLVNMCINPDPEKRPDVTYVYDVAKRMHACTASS

[5] = biological target: Serine/threonine-protein kinase PLK1 (Homo sapiens, UniProt P53350); assay: Inhibition of PLK1 splice variant in human HeLa cells lysate pre incubated for 15 mins followed by ADP acyl phosphate probe addition and measured after 10 mins by LC-MS/MS analysis; assay type: subcellular
Chain of Serine/threonine-protein kinase PLK1 (P53350 2-603 limits assumed, stated change not applied): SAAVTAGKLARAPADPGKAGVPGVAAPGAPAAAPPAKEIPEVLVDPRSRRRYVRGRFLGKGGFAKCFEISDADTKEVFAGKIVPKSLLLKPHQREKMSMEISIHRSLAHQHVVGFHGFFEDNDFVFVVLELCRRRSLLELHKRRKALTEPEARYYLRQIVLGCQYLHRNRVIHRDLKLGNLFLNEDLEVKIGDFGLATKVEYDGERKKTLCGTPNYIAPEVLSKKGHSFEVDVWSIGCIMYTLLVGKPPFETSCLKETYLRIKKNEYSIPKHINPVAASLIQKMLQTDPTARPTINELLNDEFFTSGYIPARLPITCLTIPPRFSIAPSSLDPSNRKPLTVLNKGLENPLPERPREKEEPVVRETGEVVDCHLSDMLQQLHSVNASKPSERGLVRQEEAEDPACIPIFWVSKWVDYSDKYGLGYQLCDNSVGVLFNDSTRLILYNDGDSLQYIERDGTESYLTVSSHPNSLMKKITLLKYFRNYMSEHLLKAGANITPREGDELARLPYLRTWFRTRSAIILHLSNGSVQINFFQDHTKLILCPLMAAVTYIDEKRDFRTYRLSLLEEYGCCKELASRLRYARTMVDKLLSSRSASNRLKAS

[6] = biological target: Serine/threonine-protein kinase Nek8 (Homo sapiens) (UniProt Q86SG6); assay: Inhibition of NEK8 in human HeLa cells lysate at 10 uM pre incubated for 15 mins followed by ADP acyl phosphate probe addition and measured after 10 mins by LC-MS/MS analysis relative to control; assay type: subcellular; settings: time 25.0 min
Chain of Serine/threonine-protein kinase Nek8 (Homo sapiens) (Q86SG6 whole entry, canonical isoform): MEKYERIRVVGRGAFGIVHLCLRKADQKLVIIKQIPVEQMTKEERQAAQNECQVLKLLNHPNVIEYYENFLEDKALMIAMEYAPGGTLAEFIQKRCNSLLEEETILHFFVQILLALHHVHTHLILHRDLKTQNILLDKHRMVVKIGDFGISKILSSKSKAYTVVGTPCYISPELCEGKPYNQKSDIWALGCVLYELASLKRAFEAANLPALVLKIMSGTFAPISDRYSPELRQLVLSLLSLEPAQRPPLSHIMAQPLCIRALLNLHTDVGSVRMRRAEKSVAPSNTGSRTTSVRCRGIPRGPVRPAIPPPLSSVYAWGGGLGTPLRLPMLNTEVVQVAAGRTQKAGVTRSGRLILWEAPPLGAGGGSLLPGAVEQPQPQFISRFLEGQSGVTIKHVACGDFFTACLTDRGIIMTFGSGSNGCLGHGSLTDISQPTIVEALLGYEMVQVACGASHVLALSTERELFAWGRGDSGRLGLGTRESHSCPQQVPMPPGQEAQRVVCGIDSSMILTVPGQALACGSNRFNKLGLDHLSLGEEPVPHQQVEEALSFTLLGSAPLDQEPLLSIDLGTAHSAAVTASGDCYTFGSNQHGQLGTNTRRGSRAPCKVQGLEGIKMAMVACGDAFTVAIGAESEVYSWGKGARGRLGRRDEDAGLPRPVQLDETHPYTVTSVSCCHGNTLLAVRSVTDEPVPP

[7] = biological target: T2, Phosphorylase b kinase gamma catalytic chain, liver/testis isoform (Homo sapiens) (UniProt P15735); assay: Inhibition of PHKg2 in human HeLa cells lysate at 10 uM pre incubated for 15 mins followed by ATP acyl phosphate probe addition and measured after 10 mins by LC-MS/MS analysis relative to control; assay type: subcellular; settings: time 25.0 min
T2 sequence (whole entry): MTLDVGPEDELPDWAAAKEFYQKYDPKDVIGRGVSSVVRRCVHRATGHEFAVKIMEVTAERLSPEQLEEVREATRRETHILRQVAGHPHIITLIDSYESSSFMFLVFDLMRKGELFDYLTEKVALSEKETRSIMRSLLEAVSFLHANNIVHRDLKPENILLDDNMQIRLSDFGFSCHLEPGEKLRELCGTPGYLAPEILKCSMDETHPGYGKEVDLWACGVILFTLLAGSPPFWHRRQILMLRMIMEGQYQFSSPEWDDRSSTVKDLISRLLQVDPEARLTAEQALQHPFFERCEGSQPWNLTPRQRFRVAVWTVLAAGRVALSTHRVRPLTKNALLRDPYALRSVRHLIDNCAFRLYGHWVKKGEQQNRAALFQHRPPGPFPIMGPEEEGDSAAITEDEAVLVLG

[8] = biological target: STE20-like serine/threonine-protein kinase (Homo sapiens, UniProt Q9H2G2); assay: Inhibition of SLK in human HeLa cells lysate at 2 uM pre incubated for 15 mins followed by ADP acyl phosphate probe addition and measured after 10 mins by LC-MS/MS analysis relative to control; assay type: subcellular; settings: time 25.0 min
Chain of STE20-like serine/threonine-protein kinase (Q9H2G2 whole entry, looked up): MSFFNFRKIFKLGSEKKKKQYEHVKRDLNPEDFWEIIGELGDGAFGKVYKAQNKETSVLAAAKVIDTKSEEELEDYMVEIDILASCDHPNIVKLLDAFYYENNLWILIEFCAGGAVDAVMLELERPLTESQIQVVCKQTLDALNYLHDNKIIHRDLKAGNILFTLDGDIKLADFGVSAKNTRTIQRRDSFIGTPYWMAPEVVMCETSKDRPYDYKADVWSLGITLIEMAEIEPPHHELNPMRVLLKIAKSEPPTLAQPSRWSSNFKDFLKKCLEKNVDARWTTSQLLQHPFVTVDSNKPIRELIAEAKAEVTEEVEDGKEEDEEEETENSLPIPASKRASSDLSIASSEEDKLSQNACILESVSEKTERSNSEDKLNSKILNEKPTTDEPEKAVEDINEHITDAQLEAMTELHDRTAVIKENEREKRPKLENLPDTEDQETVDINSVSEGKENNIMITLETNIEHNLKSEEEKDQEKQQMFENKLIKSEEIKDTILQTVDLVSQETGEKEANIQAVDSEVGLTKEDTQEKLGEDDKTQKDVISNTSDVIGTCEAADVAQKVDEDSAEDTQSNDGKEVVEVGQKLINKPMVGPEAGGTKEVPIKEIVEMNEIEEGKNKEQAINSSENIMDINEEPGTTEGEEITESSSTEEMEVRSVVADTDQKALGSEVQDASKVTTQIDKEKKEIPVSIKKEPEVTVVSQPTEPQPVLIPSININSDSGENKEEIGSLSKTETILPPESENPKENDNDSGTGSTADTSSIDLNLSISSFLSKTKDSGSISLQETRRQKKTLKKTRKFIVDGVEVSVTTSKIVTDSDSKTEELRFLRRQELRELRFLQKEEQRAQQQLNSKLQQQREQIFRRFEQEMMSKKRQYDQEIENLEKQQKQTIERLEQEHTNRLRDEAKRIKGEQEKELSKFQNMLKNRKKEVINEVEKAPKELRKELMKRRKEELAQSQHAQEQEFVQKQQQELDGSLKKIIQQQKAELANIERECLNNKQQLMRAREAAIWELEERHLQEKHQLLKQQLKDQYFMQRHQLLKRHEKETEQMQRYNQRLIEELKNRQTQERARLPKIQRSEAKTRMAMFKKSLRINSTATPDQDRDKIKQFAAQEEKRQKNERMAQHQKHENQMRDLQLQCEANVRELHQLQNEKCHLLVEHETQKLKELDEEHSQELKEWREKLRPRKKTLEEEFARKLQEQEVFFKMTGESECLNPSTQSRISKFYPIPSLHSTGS

[9] = biological target: T3, Phosphatidylinositol 5-phosphate 4-kinase type-2 alpha (Homo sapiens) (UniProt P48426); assay: Inhibition of PIP5K2A LIP site in human HeLa cells lysate at 50 uM pre incubated for 15 mins followed by ADP acyl phosphate probe addition and measured after 10 mins by LC-MS/MS analysis relative to control; assay type: subcellular; settings: time 25.0 min
T3 sequence (whole entry): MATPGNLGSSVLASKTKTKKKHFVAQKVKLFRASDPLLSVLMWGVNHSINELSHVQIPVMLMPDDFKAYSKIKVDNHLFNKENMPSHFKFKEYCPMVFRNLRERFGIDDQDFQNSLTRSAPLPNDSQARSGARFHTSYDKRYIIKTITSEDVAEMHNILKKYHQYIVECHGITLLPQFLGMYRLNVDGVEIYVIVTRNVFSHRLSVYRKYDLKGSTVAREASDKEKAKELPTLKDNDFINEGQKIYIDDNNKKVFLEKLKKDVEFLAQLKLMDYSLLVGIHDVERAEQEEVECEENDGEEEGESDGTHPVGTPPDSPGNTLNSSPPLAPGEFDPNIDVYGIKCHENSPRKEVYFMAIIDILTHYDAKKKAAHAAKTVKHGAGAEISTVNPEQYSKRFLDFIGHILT

[10] = biological target: Calcium/calmodulin-dependent protein kinase type II subunit gamma (Homo sapiens, UniProt Q13555); assay: Inhibition of CAMK2g in human HeLa cells lysate at 2 uM pre incubated for 15 mins followed by ADP acyl phosphate probe addition and measured after 10 mins by LC-MS/MS analysis relative to control; assay type: subcellular; settings: time 25.0 min
Chain of Calcium/calmodulin-dependent protein kinase type II subunit gamma (Q13555 whole entry, the tested form may be a part): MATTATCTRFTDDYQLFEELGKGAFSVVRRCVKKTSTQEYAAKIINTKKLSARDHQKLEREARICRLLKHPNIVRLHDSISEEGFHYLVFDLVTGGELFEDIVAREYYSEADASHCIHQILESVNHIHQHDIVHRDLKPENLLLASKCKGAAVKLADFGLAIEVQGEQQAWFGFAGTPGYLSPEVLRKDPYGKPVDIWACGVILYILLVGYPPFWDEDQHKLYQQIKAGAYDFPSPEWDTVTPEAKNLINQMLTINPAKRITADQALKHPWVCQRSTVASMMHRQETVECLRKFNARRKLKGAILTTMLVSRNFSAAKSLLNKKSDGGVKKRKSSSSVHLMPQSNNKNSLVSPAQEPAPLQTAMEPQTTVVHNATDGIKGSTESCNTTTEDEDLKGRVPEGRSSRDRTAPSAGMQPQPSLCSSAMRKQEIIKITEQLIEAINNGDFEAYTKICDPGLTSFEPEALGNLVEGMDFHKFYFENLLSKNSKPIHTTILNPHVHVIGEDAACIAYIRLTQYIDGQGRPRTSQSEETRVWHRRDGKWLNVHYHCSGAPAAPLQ
In short: (§1)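 KiNativ-type profiling in HeLa lysate (5 mg/mL total protein). Lysate preincubated 15 min with inhibitor at 50, 10, 2, 0.8 or 0 μM, then ATP or ADP acylphosphate probe added (5 μM final) for 10 min. Reaction stopped with urea and analysed by targeted MS, using up to four fragment ions per kinase peptide-probe conjugate. % inhibition calculated against untreated lysate. Duplicate reactions.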

[11] = biological target: Calcium/calmodulin-dependent protein kinase type II subunit delta (Homo sapiens, UniProt Q13557); assay: Inhibition of CAMK2d in human HeLa cells lysate at 10 uM pre incubated for 15 mins followed by ATP acyl phosphate probe addition and measured after 10 mins by LC-MS/MS analysis relative to control; assay type: subcellular; settings: time 25.0 min; in short: as §1
Chain of Calcium/calmodulin-dependent protein kinase type II subunit delta (Q13557 whole entry): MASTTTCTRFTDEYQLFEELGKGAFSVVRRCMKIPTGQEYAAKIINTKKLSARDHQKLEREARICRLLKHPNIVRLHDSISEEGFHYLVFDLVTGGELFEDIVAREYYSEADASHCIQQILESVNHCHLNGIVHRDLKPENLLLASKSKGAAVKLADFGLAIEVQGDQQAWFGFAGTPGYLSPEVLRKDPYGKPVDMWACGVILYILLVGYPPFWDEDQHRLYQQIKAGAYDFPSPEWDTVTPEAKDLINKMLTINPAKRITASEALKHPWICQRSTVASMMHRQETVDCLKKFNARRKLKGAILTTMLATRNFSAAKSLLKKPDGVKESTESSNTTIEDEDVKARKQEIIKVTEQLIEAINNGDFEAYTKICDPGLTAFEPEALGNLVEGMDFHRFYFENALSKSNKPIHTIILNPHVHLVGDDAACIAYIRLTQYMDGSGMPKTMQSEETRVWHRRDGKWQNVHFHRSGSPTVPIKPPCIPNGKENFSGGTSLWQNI

## CCOc1cc(N2CCC(O)CC2)ccc1Nc1ncc2c(n1)N(C)c1ccccc1C(=O)N2C
[1]
  inhibition: Active
[2]
  IC50: > 50 µM
[3]
  inhibition: -2%
[4]
  inhibition: -7.9%
[5]
  IC50: > 50 µM
[6]
  inhibition: -0.8%
[7]
  inhibition: -4.9%
[8]
  inhibition: 13.3%
[9]
  inhibition: 15.1%
[10]
  inhibition: -2.2%
[11]
  inhibition: 3.2%
